Screens deposited in PubChem BioAssay by The Scripps Research Institute Molecular Screening Center.
This is a sample that favours compounds with a hit; in the whole collection about 2.9% have one here.
SIAE inh: human SIAE inhibition, primary screen; SIAE FP-Rh probe binding, fluorescence polarization; 370,000 tested, 0.69% active; inhibition, % at 9.66 µM;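 active = inhibition above a cutoff: mean of compounds within the control limits plus 3 SD of those, cut at about 17% in these data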
PAD4 inh: blocks human protein arginine deiminase 4. 330,000 tested, 0.41% active. Q9UM07. recombinant PAD4, RCA probe fluorescence polarization. inhibition, % at 6.36 µM;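 active = percent inhibition above a cutoff equal to the mean of all tested compounds plus 3 SD, cut at about 15% in these data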
mABHD4 FP: inhibits mouse alpha/beta hydrolase domain 4 | purified mABHD4, FP-Rh probe fluorescence polarization | inhibition, % at 8.92 µM | 370,000 tested, 0.54% active | AID 720543;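 active = inhibition exceeding the mean over every tested compound plus 3 SD, cut at about 30% in these data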
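Assay system: mABHD4 protein; medium: HEPES pH 7.0, NaCl, Pluronic buffer; dosing: 8.92 µM, single dose; schedule: 45 min + 60 min at 25 °C; signal: FP readout, ex 525 nm / em 598 nm; read-out: normalized percent inhibition of probe labeling; repeats: single replicate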
PRMT1 FP inh: PRMT1 (human) inhibition, primary screen | inhibition, % at 2.79 µM | AID 652257 | Q99873 | recombinant PRMT1, activity-based probe fluorescence polarization | 370,000 tested, 1.3% active;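 active = inhibition above about 21% made by adding two undisclosed values, limit read from the data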
HTRA1 inh: inhibitors of human serine peptidase HTRA1; Q92743; recombinant HTRA1, FP-rhodamine activity-based probe, fluorescence polarization; inhibition, % at 5.96 µM; 340,000 tested, 0.5% active; AID 504803; in the data active = inhibition above about 36%
Target sequence (Q92743 whole entry, looked up): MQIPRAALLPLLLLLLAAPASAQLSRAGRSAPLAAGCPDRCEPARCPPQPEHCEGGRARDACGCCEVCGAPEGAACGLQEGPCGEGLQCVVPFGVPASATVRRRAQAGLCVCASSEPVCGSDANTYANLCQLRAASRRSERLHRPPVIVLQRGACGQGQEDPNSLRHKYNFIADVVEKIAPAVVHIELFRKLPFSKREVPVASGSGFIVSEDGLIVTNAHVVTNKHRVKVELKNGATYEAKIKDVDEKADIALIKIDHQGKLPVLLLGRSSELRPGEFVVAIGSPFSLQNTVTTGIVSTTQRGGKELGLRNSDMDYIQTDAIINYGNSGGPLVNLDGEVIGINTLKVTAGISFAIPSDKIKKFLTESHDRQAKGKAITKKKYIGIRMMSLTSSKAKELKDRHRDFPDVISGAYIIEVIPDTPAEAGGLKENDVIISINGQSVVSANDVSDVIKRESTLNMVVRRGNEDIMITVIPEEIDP
TCR CD3 inh: blocks the human TCR-CD3 interaction; 360,000 tested, 0.37% active; TAMRA-labeled TCR probe fluorescence, biochemical; inhibition, % at 9.4 µM; AID 651800; in the data active = inhibition above about 19%;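 note: recombinant mutant TCR 2C K166C tagged with TAMRA read by polarization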
PRMT1 confirm: PRMT1 (human) inhibition, FP confirmation. recombinant His-PRMT1, activity-based probe fluorescence polarization. shares compounds with PRMT1 FP inh. 3,300 tested, 42% active. inhibition, % at 2.79 µM. AID 687036;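 active = mean inhibition across replicates above the hit cutoff derived for the earlier primary screen, cut at about 22% in these data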
Large screens that a line does not name were inactive (follow-up assays come after a bar, where shown).

Cc1ccccc1NC(=O)c1sc2nc3c(c(-c4ccco4)c2c1N)CCC3	PRMT1 FP inh 44.0 | PRMT1 confirm inactive
Cc1n[nH]c(=S)n(NC(=O)CC(=O)Nn2c(=S)[nH]nc(C)c2=O)c1=O	none
O=C(CCN1CCc2ccccc2C(c2ccccc2)C1)c1ccc2c(c1)OCCO2 (stereo not given)	PRMT1 FP inh 38 | PRMT1 confirm inactive
C=CCN1[C@H](C)COc2cccc(N3CCCC3)c2S1(=O)=O	none (no result: PAD4 inh, HTRA1 inh, TCR CD3 inh)
Cc1ccc(NC(=O)CSc2ncc3ccccn23)cc1C	PRMT1 FP inh 28.0 | PRMT1 confirm inactive
Oc1c(Br)cc(Br)cc1/C=N/Nc1ccc(Cl)nn1	none
O=C1OC(c2ccccc2)=N/C1=C\C=C\c1ccccc1[N+](=O)[O-]	none
CCN(CC(=O)Nc1ccc(NC(C)=O)cc1)C(=O)c1ccc(N2CCC(C)CC2)c([N+](=O)[O-])c1	none
O=C(CSc1nnc(SCc2ccccc2)s1)N/N=C/c1c[nH]c2ccccc12	none (no result: PAD4 inh)
Cc1ccc(NC(=O)COCC(=O)Nc2ccc(C)cc2)cc1	none
Cc1ccc(NC(=O)CSc2ccc(-c3cccnc3)nn2)c(C)c1	PRMT1 FP inh 51 | PRMT1 confirm inactive
COC(=O)c1cccc(NC(=O)CC2C(=O)NCCN2C(=O)Nc2ccccc2)c1 (stereo not given)	none
Cc1cc(NC(=O)CSC2=NCCS2)no1	PRMT1 FP inh 39 | PRMT1 confirm inactive
COc1ccccc1NC(=O)/C(C#N)=C/C=C/c1ccco1	PRMT1 FP inh 28 | PRMT1 confirm inactive
C[C@H](CO)N1C[C@H](C)[C@@H](CN(C)S(=O)(=O)c2cn(C)cn2)Oc2c(NS(=O)(=O)c3cn(C)cn3)cccc2C1=O	none
O=C(O)/C=C/C(=O)Nc1ccccc1SC(F)(F)F	PRMT1 FP inh 61 | PRMT1 confirm 36
COCCN=C1Sc2nc3c(C)cccc3cc2CN1Cc1ccco1	PRMT1 FP inh 29 | PRMT1 confirm inactive
O=S(=O)(c1ccc(CN2CCOCCOCCN(Cc3ccc(S(=O)(=O)C(F)(F)F)cc3)CCOCC2)cc1)C(F)(F)F	none (no result: PAD4 inh, HTRA1 inh, TCR CD3 inh)
O=C(O)C(c1ccccc1)N1C(=O)/C(=C\c2ccc(O)c(O)c2)SC1=S (stereo not given)	PRMT1 FP inh 39 | PRMT1 confirm 45
COc1cc(/C=N/NC(=O)C2(O)c3ccccc3-c3ccccc32)ccc1O	none
COC(=O)C(C)Sc1n[nH]c(=S)s1 (stereo not given)	PRMT1 FP inh 35 | PRMT1 confirm inactive
O=C(O)CCc1ccc(-c2ccccc2)n1Cc1ccco1	PRMT1 FP inh 33 | PRMT1 confirm inactive
O=C(O)c1cccc(-n2c(O)c(C=C3N=c4ccccc4=N3)sc2=S)c1	PRMT1 FP inh 31 | PRMT1 confirm inactive
O=C(CS(=O)(=O)c1ccccc1)c1ccc2c(c1)OCCO2	none
CCC(C)Nc1nc(C)nc2c1nnn2Cc1ccccc1 (stereo not given)	none (no result: PAD4 inh, HTRA1 inh, TCR CD3 inh)
COc1ccccc1NC(=O)CSC1=NC(=O)C(NC(C)=O)C(=O)N1 (stereo not given)	PRMT1 FP inh 25 | PRMT1 confirm inactive
COc1cc(-c2nc(=S)[nH][nH]2)cc(OC)c1OC	PRMT1 FP inh 34 | PRMT1 confirm inactive
Oc1ccccc1C(=S)N1CCCCC1	PRMT1 FP inh 36 | PRMT1 confirm inactive
COC(=O)[C@H](C(C)C)N(CCc1cn(CC2CCCCC2)nn1)S(=O)(=O)c1ccccc1Br	none (no result: PAD4 inh, HTRA1 inh, TCR CD3 inh)
COC(=O)C1CN(C2CCCC2)CCS(=O)(=O)N1Cc1ccc(OC)cc1 (stereo not given)	none (no result: PAD4 inh, HTRA1 inh, TCR CD3 inh)
CCCC[C@H]1C2CC(OC(=O)Nc3ccc(F)cc3)C(C2)[C@H]2CCCCN21 (stereo not given in full)	none (no result: PAD4 inh, HTRA1 inh, TCR CD3 inh)
Nc1c(C(=O)O)sc2nc(-c3ccccc3)c3c(c12)CCCC3	PRMT1 FP inh 27 | PRMT1 confirm inactive
C[C@@H]1C=CCCO[C@]12C(=O)Nc1ccccc12	none (no result: PAD4 inh, HTRA1 inh)
CCn1c(C)c(CS(=O)(=O)c2ccccc2)[nH]c1=O	PRMT1 FP inh 69 | PRMT1 confirm 73
COc1ccc(/C=N/N2C(=O)CSC2=S)cc1	none
Cc1ccc(NC(=O)/C=C\C(=O)O)c([N+](=O)[O-])c1	PRMT1 FP inh 65 | PRMT1 confirm inactive
